ZTA DNA inh: counter-screen for EBNA-1 inhibitors: inhibitors of Epstein-Barr virus ZTA; P03206; AID 2234; ZTA-DNA binding, fluorescence polarization; inhibition, % at 11 µM; 0.15% of 320,000 active; in the data active = inhibition above about 33%
Target sequence (P03206 whole entry, looked up): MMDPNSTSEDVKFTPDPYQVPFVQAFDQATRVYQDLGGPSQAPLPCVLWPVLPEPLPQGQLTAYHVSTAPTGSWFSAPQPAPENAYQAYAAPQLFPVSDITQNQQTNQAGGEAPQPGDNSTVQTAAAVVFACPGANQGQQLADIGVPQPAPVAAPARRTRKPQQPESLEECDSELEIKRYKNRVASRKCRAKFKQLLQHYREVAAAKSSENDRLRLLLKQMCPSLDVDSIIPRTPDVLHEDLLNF
EBNA-1 inhibitor: blocks EBNA-1 binding to DNA. 0.34% of 300,000 active. inhibition, % at 14.8 µM. EBNA-1 DNA binding, fluorescence polarization. AID 1950; in the data active = inhibition above about 28%
EBV gp42 inh: EBV gp42 inhibition. AID 1085. Fluorescence polarization binding assay, mP read-out. Q1HVG2. 0.42% of 220,000 active. inhibition, % (tested at 21.74 µM); in the data active = inhibition above about 50%
Target sequence (Q1HVG2 whole entry, looked up): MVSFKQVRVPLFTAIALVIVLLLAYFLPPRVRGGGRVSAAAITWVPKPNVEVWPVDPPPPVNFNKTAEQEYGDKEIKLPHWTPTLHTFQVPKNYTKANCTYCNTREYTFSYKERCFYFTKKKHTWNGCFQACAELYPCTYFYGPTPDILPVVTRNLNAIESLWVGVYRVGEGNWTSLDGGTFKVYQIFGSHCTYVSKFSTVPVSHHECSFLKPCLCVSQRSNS
GPR7 antagonist: human neuropeptides B/W receptor 1 antagonism; P48145; GPR7-expressing cells, fluorescence antagonist assay; inhibition, % at 4.4 µM; 1.1% of 290,000 active; AID 1861; in the data active = inhibition above about 16%, passing the limit was not always enough;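 note: cells stimulated with the agonist NPW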
core dimer inh: HCV core protein dimerization inhibition | TR-FRET GST/Flag-core106 dimerization, 1536-well | inhibition, % at 5 µM | 0.33% of 300,000 active | AID 1899;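 active = inhibition above the mean of all tested compounds plus 3 SD, set per screening campaign, cut at about 45% in these data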
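test system = GST/Flag-tagged HCV core106 proteins | probe or stimulus = Eu donor and XL665 acceptor anti-tag antibodies | times = compound-protein-antibody incubation 4 h at 22.5 °C | signal = TR-FRET, excitation 340 nm, emission 617 and 671 nm | measure = percent inhibition of core106 dimerization signal | controls = wells lacking GST-core106 and wells with excess unlabelled core106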
NS3 helicase inh: HCV NS3 helicase inhibition. NS3 helicase DNA unwinding, Cy5 molecular beacon fluorescence. inhibition, % at 10.9 µM. 0.56% of 290,000 active. AID 1800;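 active = inhibition above the mean of all tested compounds plus 3 SD, set per campaign, cut at about 35% in these data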
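test system = hepatitis C virus NS3 helicase domain fragment enzyme | reagent = annealed dual-labelled DNA beacon duplex, ATP-started | times = 1 h at 25 °C | detection = Cy5 fluorescence, 0 and 60 min reads | read-out basis = percent inhibition from t60/t0 fluorescence ratio | control set = DMSO and thioflavine S | replication = one well per compound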
NS3 helicase cf: confirmation of Hepatitis C virus NS3 helicase inhibitors. shares compounds with NS3 helicase inh. NS3 helicase DNA unwinding, Cy5 molecular beacon fluorescence. inhibition, % at 10.9 µM. 31% of 1,600 active;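 active = inhibition above the mean of all tested compounds plus 3 SD, cutoff set per campaign, cut at about 36% in these data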
DNA FID counter: intercalator displacement, NS3 helicase counter-screen; shares compounds with NS3 helicase inh; DNA fluorescent intercalator displacement, fluorescence; inhibition, % at 7.9 µM; 4% of 1,600 active; in the data active = inhibition above about 37%;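 note: higher means more displacement of ethidium bromide from the DNA hairpin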
FID counter DR: counter-screen for HCV NS3 helicase inhibitors: DNA intercalator displacement dose response | shares compounds with NS3 helicase inh | AID 2172 | IC50, µM | 120 tested, under 10 active | fluorescent intercalator displacement from DNA, fluorescence; call rule not given here
Large screens that a line does not name were inactive (follow-up assays come after a bar, where shown). This is a sample that favours compounds with a hit; in the whole collection about 2.3% have one here.

Cc1ccc(C(=O)C2=C(O)C(=O)N(Cc3cccnc3)C2c2cccc(Oc3ccccc3)c2)o1 (centres undefined)	NS3 helicase inh 45 (no result: EBV gp42 inh) | NS3 helicase cf 86 | DNA FID counter inactive | FID counter DR inactive
O=C(C1=C(O)C(=O)N(c2ncccn2)C1c1ccc(Cl)cc1)c1ccco1 (centres undefined)	NS3 helicase inh 43.4 | NS3 helicase cf inactive | DNA FID counter inactive
COc1cccc(NC(=O)c2c(C)cc(C)cc2CC(C)(C)C(=O)O)c1	none
CCOc1ccc(/C=N/NC(=O)c2ccc(F)cc2)cc1CN1CC2CC(C1)c1cccc(=O)n1C2 (centres undefined)	none (no result: EBNA-1 inhibitor, EBV gp42 inh, GPR7 antagonist, core dimer inh, NS3 helicase inh)
CC(=O)Oc1cc2c3c(c1)/C(=C1/SC(=S)NC1=O)C(=O)N3C(C)(C)C=C2C	NS3 helicase inh 53 | NS3 helicase cf 80 | DNA FID counter inactive
CC(=O)C1=C(O)C(=O)N(Cc2ccccc2)C1c1ccc(Br)cc1 (centres undefined)	NS3 helicase inh 40.7 (no result: EBV gp42 inh) | NS3 helicase cf inactive | DNA FID counter inactive
Cc1cc(S(=O)(=O)N2CCCOC2CNC(=O)C(=O)NCc2ccco2)ccc1F (centres undefined)	none
CCOC(=O)N1CCC(N2CCCC(C(=O)c3cccc(OC(C)C)c3)C2)CC1 (centres undefined)	none
CC1(C)Oc2ccc3ccc(=O)oc3c2/C(=C/NNC(N)=S)C1=O	NS3 helicase inh 51 (no result: EBV gp42 inh) | NS3 helicase cf inactive | DNA FID counter inactive
C/C(=C/C(=O)O)C(=O)Nc1cccc(C(F)(F)F)c1	none
NC1=C(c2ccccc2)C(=O)NC1=O	NS3 helicase inh 37 (no result: EBV gp42 inh) | NS3 helicase cf inactive | DNA FID counter inactive
Cc1cc(N2C(=O)C(O)=C(C(=O)c3ccc(C)o3)C2c2cccc(Oc3ccccc3)c2)no1 (centres undefined)	NS3 helicase inh 63 (no result: EBV gp42 inh) | NS3 helicase cf 173 | DNA FID counter inactive | FID counter DR inactive
CC1=NN(c2ccccc2)C(=O)/C1=C\C=C\c1ccccc1	none
CCCOc1ccc(C2C(C(=O)c3ccc(C)o3)=C(O)C(=O)N2Cc2ccco2)cc1 (centres undefined)	NS3 helicase inh 71.3 (no result: EBV gp42 inh) | NS3 helicase cf 97.9 | DNA FID counter inactive
CCCNC(=O)Nc1ccc(C(F)(F)F)cc1	none
Cc1cc(N2C(=O)C(O)=C(C(=O)c3cc4ccccc4o3)C2c2ccc(Br)cc2)no1 (centres undefined)	NS3 helicase inh 42 (no result: EBV gp42 inh) | NS3 helicase cf 122 | DNA FID counter inactive
COc1ccc(-c2nnn(CC(=O)NCCc3c[nH]c4ccccc34)n2)cc1OC	none
O=C(O)CC1(CC(=O)Nc2cc(C(F)(F)F)cc(C(F)(F)F)c2)CCCCC1	none
Cc1cc(O)c(C(=O)/C=C/c2ccccc2)c(=O)o1	NS3 helicase inh 43 (no result: ZTA DNA inh, EBNA-1 inhibitor, EBV gp42 inh, core dimer inh) | NS3 helicase cf inactive | DNA FID counter inactive
COc1ccc(CC(=O)Nc2sc3c(c2C(N)=O)CCCC3)cc1	none (no result: EBV gp42 inh)
Cc1ccc2sc(N(CCN(C)C)C(=O)c3ccc4ccccc4c3)nc2c1C	none (no result: EBV gp42 inh)
COc1cccc(CN(C)CC(=O)Nc2ccccc2C(=O)Nc2ccccc2)c1OC	none
COc1ccc(OC)c(C2C(C(=O)c3cc4ccccc4o3)=C(O)C(=O)N2c2cc(C)on2)c1 (centres undefined)	NS3 helicase inh 37 | NS3 helicase cf 80 | DNA FID counter inactive | FID counter DR inactive
CCC(CC)N1CCN(C(=O)c2cccc(Cl)c2)CC1	none (no result: EBV gp42 inh)
Cc1ccc(Oc2ccc(OCC(=O)NC(CC(C)C)C(=O)O)cc2)cc1 (centres undefined)	NS3 helicase inh 45 | NS3 helicase cf 39 | DNA FID counter inactive
COc1ccc(NC(=O)CN(C)C(=O)c2cccc(S(=O)(=O)N3CCN(C)CC3)c2)cc1	none (no result: EBV gp42 inh, GPR7 antagonist, NS3 helicase inh)
Cn1cccc1CC(=O)NNC(=S)Nc1ccc(F)cc1	NS3 helicase inh 36.2 | NS3 helicase cf inactive | DNA FID counter inactive
CCCCn1c(NS(=O)(=O)c2ccc(C)cc2)c(S(=O)(=O)c2ccccc2)c2nc3ccccc3nc21	NS3 helicase inh 38 | NS3 helicase cf 72 | DNA FID counter inactive | FID counter DR inactive
CCOC(=O)C1CCN(Cc2ccc(F)cc2)CC1	none
Cc1cc(=O)oc(C)c1C(=O)OCC(=O)c1ccc(Br)cc1	none
C[C@@H]1NC(=O)c2cc([N+](=O)[O-])cc(I)c2OCC[C@@H](C(=O)NC(CC(=O)O)C(N)=O)NC(=O)[C@H](CC(N)=O)NC1=O (some centres undefined)	none
CCC(=O)NCc1csc(-c2cccs2)n1	none
COc1ccccc1N1CCN(S(=O)(=O)c2ccc(-n3cnnn3)cc2)CC1	none (no result: EBV gp42 inh)
COc1ccc(-c2nc(-c3ccccc3)c(-c3cc([N+](=O)[O-])ccc3C)[nH]2)cc1O	none
N=C1/C(=C\c2ccc(SCc3ccco3)o2)C(=O)N=C2SC=NN12	NS3 helicase inh 53 | NS3 helicase cf 63 | DNA FID counter inactive
COc1ccc2nc(NC(=O)c3cccnc3SC)sc2c1	none
O=C(Nc1cccnc1)C(Cc1ccccc1)n1cccc1 (centres undefined)	none
CC(C)(C)OC(=O)N1CCC(CNC(=O)c2ccc(F)cc2F)CC1	NS3 helicase inh 41.4 | NS3 helicase cf inactive | DNA FID counter inactive
COc1cccc(/C=C2/C(=O)NN(c3ccc(Br)cc3)C2=O)c1O	NS3 helicase inh 38 (no result: ZTA DNA inh, EBNA-1 inhibitor, EBV gp42 inh, core dimer inh) | NS3 helicase cf 58 | DNA FID counter inactive
COC(=O)c1ccc(N2NC(=O)/C(=C/c3cc(OC)c(O)c(OC)c3)C2=O)cc1	NS3 helicase inh 61 (no result: EBV gp42 inh) | NS3 helicase cf inactive | DNA FID counter inactive
Oc1ccc(-c2csc(Nc3ccccn3)n2)cc1O	none (no result: EBV gp42 inh)
O=C1c2cccc(Cl)c2C(=O)c2c1cccc2N1CCCC1	none (no result: EBV gp42 inh)
Fc1cc(F)cc(NC(=S)Nc2ccccc2N2CCOCC2)c1	none
O=C(O)c1nn(Cc2csc(-c3ccccc3)n2)c(=O)c2ccccc12	NS3 helicase inh 48 (no result: EBV gp42 inh) | NS3 helicase cf inactive | DNA FID counter inactive
NS(=O)(=O)c1ccc(N=Nc2ccc(=O)[nH]c2O)cc1	none | NS3 helicase cf inactive | DNA FID counter inactive

Screening results as filed in PubChem BioAssay.
